Measurements: ChEMBL document CHEMBL1137547, “Synthesis and antifungal activities of novel 2-aminotetralin derivatives” (2007)
In brackets after ≈: the same amount, converted by molar mass.

Key:
Assay type in all cases: functional
Trichophyton rubrum = assay: Antifungal activity against Trichophyton rubrum
How it was run: (§1)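 Dermatophytes were tested by NCCLS serial dilution in RPMI 1640 with 0.165 M MOPS and incubated at 28 °C. Compounds were dissolved in DMSO and diluted in medium. Strains came from ATCC or clinical isolates. The MIC was read at 7 d as the lowest concentration reducing turbidity by ≥80% relative to the drug-free control.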

Microsporum = assay: Antifungal activity against Microsporum gypseum; how it was run: as §1
Aspergillus fumigatus = assay: Antifungal activity against Aspergillus fumigatus
How it was run: (§2)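 NCCLS broth serial dilution in RPMI 1640 buffered with 0.165 M MOPS. Compounds were dissolved in DMSO and serially diluted in medium. Strains came from ATCC or clinical isolates. The growth MIC for filamentous fungi was read at 7 d, taken as the lowest concentration giving ≥80% turbidity inhibition versus the growth control.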

Fonsecaea compacta = assay: Antifungal activity against Fonsecaea compacta; how it was run: as §2
Cryptococcus neoformans = assay: Antifungal activity against Cryptococcus neoformans after 72 hrs
How it was run: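 Cryptococcus neoformans was tested by NCCLS serial dilution in MOPS-buffered (0.165 M) RPMI 1640 at 35 °C. Compounds were dissolved in DMSO and diluted in medium. The MIC was read at 72 h as the lowest concentration giving turbidity inhibition of ≥80% relative to the growth control.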

Candida parapsilosis = assay: Antifungal activity against Candida parapsilosis after 24 hrs; conditions: Lodderomyces parapsilosis
How it was run: (§3)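 Candida yeasts were tested by NCCLS microdilution in RPMI 1640 buffered with 0.165 M MOPS and incubated at 35 °C. Compounds were dissolved in DMSO and serially diluted in medium. Isolates came from ATCC or the clinic. The MIC was read at 24 h as the lowest concentration achieving ≥80% growth inhibition versus the control.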

Candida albicans = assay: Antifungal activity against Candida albicans after 24 hrs; how it was run: as §3

Row | SMILES | MIC (Trichophyton rubrum) [µM] | MIC (Microsporum) [µM] | MIC (Aspergillus fumigatus) [µM] | MIC (Fonsecaea compacta) [µM] | MIC (Cryptococcus neoformans) [µM] | MIC (Candida parapsilosis) [µM] | MIC (Candida albicans) [µM]
1 | Oc1cccc2c1CC(NCc1ccccc1)CC2 (stereo not given) | 0.5 (≈ 0.127 µg/mL) | 32 (≈ 8.11 µg/mL) | > 64 | 32 (≈ 8.11 µg/mL) | > 64 | > 64 | 64 (≈ 16.2 µg/mL)
2 | CCCCCCCCCCCCCCCCCCNC1CCc2c(cccc2OC)C1 (stereo not given) | 32 (≈ 13.8 µg/mL) | 16 (≈ 6.88 µg/mL) | > 64 | 64 (≈ 27.5 µg/mL) | > 64 | > 64 | > 64
3 | CCCCCCCCCCCCCCCCCCNC1CCc2cc(OC)ccc2C1 (stereo not given) | 8 (≈ 3.44 µg/mL) | > 64 | > 64 | > 64 | > 64 | > 64 | 64 (≈ 27.5 µg/mL)
4 | CCCCCCCCCCCCCCCCCCNC1CCc2ccc(OC)cc2C1 (stereo not given) | 8 (≈ 3.44 µg/mL) | 64 (≈ 27.5 µg/mL) | > 64 | > 64 | > 64 | > 64 | > 64
5 | CCCCCCCCCCCCCCCCCCNC1CCc2cccc(OC)c2C1 (stereo not given) | 2 (≈ 0.859 µg/mL) | 64 (≈ 27.5 µg/mL) | > 64 | > 64 | 64 (≈ 27.5 µg/mL) | > 64 | > 64
6 | CCCCCCCCCCCCCCCCCCNC1CCc2c(O)cccc2C1 (stereo not given) | 16 (≈ 6.65 µg/mL) | > 64 | > 64 | > 64 | > 64 | > 64 | 64 (≈ 26.6 µg/mL)
7 | CCCCCCCCCCCCCCCCCCNC1CCc2cc(O)ccc2C1 (stereo not given) | 8 (≈ 3.33 µg/mL) | 64 (≈ 26.6 µg/mL) | > 64 | > 64 | > 64 | > 64 | 32 (≈ 13.3 µg/mL)
8 | CCCCCCCCCCCCCCCCCCNC1CCc2ccc(O)cc2C1 (stereo not given) | 2 (≈ 0.831 µg/mL) | > 64 | > 64 | 64 (≈ 26.6 µg/mL) | > 64 | > 64 | 16 (≈ 6.65 µg/mL)
9 | Oc1ccc2c(c1)CCC(NCc1ccccc1)C2 (stereo not given) | 8 (≈ 2.03 µg/mL) | > 64 | > 64 | > 64 | > 64 | > 64 | 64 (≈ 16.2 µg/mL)
10 | Oc1cccc2c1CCC(Nc1ccccc1)C2 (stereo not given) | 8 (≈ 1.91 µg/mL) | > 64 | > 64 | > 64 | > 64 | > 64 | > 64
11 | COc1cccc2c1CC(NCc1ccccc1)CC2 (stereo not given) | 32 (≈ 8.56 µg/mL) | 4 (≈ 1.07 µg/mL) | > 64 | > 64 | > 64 | > 64 | > 64
12 | Oc1cccc2c1CCC(NCc1ccccc1)C2 (stereo not given) | 0.125 (≈ 0.0317 µg/mL) | > 64 | > 64 | > 64 | > 64 | > 64 | 64 (≈ 16.2 µg/mL)
13 | COc1cccc2c1CCC(Nc1ccccc1)C2 (stereo not given) | 2 (≈ 0.507 µg/mL) | 32 (≈ 8.11 µg/mL) | > 64 | > 64 | > 64 | > 64 | > 64
14 | COc1ccc2c(c1)CCC(Nc1ccccc1)C2 (stereo not given) | 0.5 (≈ 0.127 µg/mL) | 32 (≈ 8.11 µg/mL) | > 64 | > 64 | > 64 | > 64 | > 64
15 | COc1ccc2c(c1)CC(Nc1ccccc1)CC2 (stereo not given) | 4 (≈ 1.01 µg/mL) | 64 (≈ 16.2 µg/mL) | > 64 | > 64 | 64 (≈ 16.2 µg/mL) | > 64 | > 64
16 | Oc1cccc2c1CC(Nc1ccccc1)CC2 (stereo not given) | 4 (≈ 0.957 µg/mL) | 32 (≈ 7.66 µg/mL) | > 64 | 64 (≈ 15.3 µg/mL) | 32 (≈ 7.66 µg/mL) | > 64 | > 64
17 | CCCCCCCCCCCCCCNC1CCc2cccc(OC)c2C1 (stereo not given) | 0.5 (≈ 0.187 µg/mL) | 2 (≈ 0.747 µg/mL) | > 64 | 32 (≈ 12 µg/mL) | 32 (≈ 12 µg/mL) | 16 (≈ 5.98 µg/mL) | 4 (≈ 1.49 µg/mL)
18 | COc1cccc2c1CC(Nc1ccccc1)CC2 (stereo not given) | 4 (≈ 1.01 µg/mL) | 32 (≈ 8.11 µg/mL) | > 64 | > 64 | > 64 | > 64 | > 64
19 | CCCCCCCCCCCCCCNC1CCc2c(O)cccc2C1 (stereo not given) | 0.5 (≈ 0.18 µg/mL) | 4 (≈ 1.44 µg/mL) | > 64 | > 64 | 8 (≈ 2.88 µg/mL) | > 64 | 8 (≈ 2.88 µg/mL)
20 | CCCCCCCCCCCCCCNC1CCc2cc(O)ccc2C1 (stereo not given) | 0.5 (≈ 0.18 µg/mL) | 2 (≈ 0.719 µg/mL) | > 64 | > 64 | > 4 | 32 (≈ 11.5 µg/mL) | 2 (≈ 0.719 µg/mL)
21 | Oc1ccc2c(c1)CC(Nc1ccccc1)CC2 (stereo not given) | 8 (≈ 1.91 µg/mL) | 16 (≈ 3.83 µg/mL) | > 64 | 32 (≈ 7.66 µg/mL) | 16 (≈ 3.83 µg/mL) | > 64 | 32 (≈ 7.66 µg/mL)
22 | COc1ccc2c(c1)CCC(NCc1ccccc1)C2 (stereo not given) | 16 (≈ 4.28 µg/mL) | > 64 | > 64 | > 64 | > 64 | > 64 | 30 (≈ 8.02 µg/mL)
23 | COc1ccc2c(c1)CC(NCc1ccccc1)CC2 (stereo not given) | 4 (≈ 1.07 µg/mL) | > 64 | > 64 | > 64 | > 64 | > 64 | 64 (≈ 17.1 µg/mL)
24 | Oc1ccc2c(c1)CC(NCc1ccccc1)CC2 (stereo not given) | 16 (≈ 4.05 µg/mL) | > 64 | > 64 | > 64 | > 64 | > 64 | 64 (≈ 16.2 µg/mL)
25 | CCCCCCCCCCCCCCNC1CCc2ccc(O)cc2C1 (stereo not given) | 0.5 (≈ 0.18 µg/mL) | 4 (≈ 1.44 µg/mL) | > 64 | 8 (≈ 2.88 µg/mL) | 8 (≈ 2.88 µg/mL) | 4 (≈ 1.44 µg/mL) | 4 (≈ 1.44 µg/mL)
26 | Oc1ccc2c(c1)CCC(Nc1ccccc1)C2 (stereo not given) | 8 (≈ 1.91 µg/mL) | 32 (≈ 7.66 µg/mL) | > 64 | 64 (≈ 15.3 µg/mL) | 64 (≈ 15.3 µg/mL) | 64 (≈ 15.3 µg/mL) | 64 (≈ 15.3 µg/mL)
27 | CCCCCCCCCCCCCCCCCCNC1CCc2cccc(O)c2C1 (stereo not given) | 2 (≈ 0.831 µg/mL) | > 64 | > 64 | 64 (≈ 26.6 µg/mL) | > 64 | > 64 | > 64
28 | COc1ccc(NC2CCc3c(cccc3OC)C2)cc1 (stereo not given) | 2 (≈ 0.567 µg/mL) | 8 (≈ 2.27 µg/mL) | > 64 | > 64 | > 64 | > 64 | > 64
29 | CCCCCCCCCCCCCCNC1CCc2cccc(O)c2C1 (stereo not given) | 0.125 (≈ 0.0449 µg/mL) | 4 (≈ 1.44 µg/mL) | 16 (≈ 5.75 µg/mL) | 16 (≈ 5.75 µg/mL) | 32 (≈ 11.5 µg/mL) | 64 (≈ 23 µg/mL) | 16 (≈ 5.75 µg/mL)
30 | COc1cccc2c1CCC(NCc1ccccc1)C2 (stereo not given) | 16 (≈ 4.28 µg/mL) | 64 (≈ 17.1 µg/mL) | > 64 | 32 (≈ 8.56 µg/mL) | 64 (≈ 17.1 µg/mL) | > 64 | 32 (≈ 8.56 µg/mL)
